The target of one test is T1, NpmA (wild-type) (Escherichia coli, UniProt A8C927).
T1 sequence (A8C927 1-219): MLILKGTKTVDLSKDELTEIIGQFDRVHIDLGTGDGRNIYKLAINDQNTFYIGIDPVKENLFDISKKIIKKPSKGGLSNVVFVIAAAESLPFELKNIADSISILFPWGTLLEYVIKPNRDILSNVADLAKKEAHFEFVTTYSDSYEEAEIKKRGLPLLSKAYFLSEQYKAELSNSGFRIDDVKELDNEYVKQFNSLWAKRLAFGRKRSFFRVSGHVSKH
Kind of test: ITC titration of wild-type NpmA with cofactor. The class given is binding.

A further test has as its target T2, NpmA D30A (Escherichia coli, UniProt A8C927, D30A).
T2 sequence (A8C927 1-219 D30A): T1 sequence (A8C927 1-219) with D30A
Kind of test: ITC titration of NpmA D30A variant with cofactor. As to conditions: 20°C. The class given is binding.

The target in another test is T3, NpmA D55A (Escherichia coli, UniProt A8C927, D55A).
T3 sequence (A8C927 1-219 D55A): T1 sequence (A8C927 1-219) with D55A
Nature of the test: ITC titration of NpmA D55A variant with cofactor. The class given is binding. The following applies: 20°C.

In the next test the target is T4, NpmA E88A (Escherichia coli, UniProt A8C927, E88A).
T4 sequence (A8C927 1-219 E88A): T1 sequence (A8C927 1-219) with E88A
Kind of test: ITC titration of NpmA E88A variant with cofactor. As to conditions: 20°C. The class given is binding.

In a further test the target is T5, NpmA S195A (Escherichia coli, UniProt A8C927, S195A).
T5 sequence (A8C927 1-219 S195A): T1 sequence (A8C927 1-219) with S195A
Nature of the test: ITC titration of NpmA S195A variant with cofactor. The class given is binding. The following applies: 20°C.

Test [1] relates to E. coli BL21(DE3)pLysS cells carrying recombinant pET-25b(+) vector with different npmA variants. Kind of test: Kanamycin MIC dilution assay in cells carrying npmA variants. The class given is cell-based, Escherichia coli. Summed up: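 BL21(DE3)pLysS cells with pET-25b(+) npmA variants were grown overnight, diluted 100-fold in LB with ampicillin (100 mg/l) and chloramphenicol (34 mg/l), and grown to OD600 1. Cells were inoculated into the same medium with kanamycin at 0.5–1024 mg/l in twofold steps and incubated 18 h at 37°C. MIC was the lowest kanamycin concentration preventing visible growth.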

Each structure is given as a SMILES string. Changes are numbered by the printed parent chain. “Also recorded” adds a separate entry of the source.

For `Nc1ncnc2c1ncn2[C@@H]1O[C@H](CSCC[C@H](N)C(=O)O)[C@@H](O)[C@H]1O` [AdoHcy, S-adenosylhomocysteine], on NpmA (wild-type), the “N (ITC single site fit) for AdoHcy” value was determined as 1.0. For the same compound, the “Kd for AdoHcy” value on NpmA D30A, on NpmA D55A and at NpmA E88A was “completely lost their ability to interact; also recorded: No binding” each time.
Regarding `C[S+](CC[C@H](N)C(=O)[O-])C[C@H]1O[C@@H](n2cnc3c(N)ncnc32)[C@H](O)[C@@H]1O` (stereo partly shown) [AdoMet, S-adenosylmethionine], the “N (ITC single site fit) for AdoMet” value on NpmA (wild-type) is reported as 1.1. At NpmA (wild-type) (Kd for AdoMet, ITC, 20°C, no 30S subunit), this compound yielded a Kd of 18 µM. Also, the “Kd for AdoMet” value at NpmA D30A was “completely lost their ability to interact; also recorded: No binding”; at NpmA D55A, “completely lost their ability to interact; also recorded: No binding”; on NpmA S195A, “complete loss of AdoMet binding; also recorded: No binding”; on NpmA E88A, “completely lost their ability to interact; also recorded: No binding”.
For `NC[C@H]1O[C@H](O[C@H]2[C@H](O)[C@@H](O[C@H]3O[C@H](CO)[C@@H](O)[C@H](N)[C@H]3O)[C@H](N)C[C@@H]2N)[C@H](O)[C@@H](O)[C@@H]1O` [Kanamycin, kanamycin], the “Kanamycin MIC” value in test [1] (Negative control (empty vector), 18 h at 37°C) is 4 to 8 µg/mL; in test [1] (cells expressing NpmA D30A) it was 8 µg/mL; in test [1] (cells expressing NpmA D55A) it was 512 µg/mL; in test [1] (cells expressing NpmA E88A) it was 1024 µg/mL; in test [1] (cells expressing NpmA F177A), 1024 µg/mL; in test [1] (cells expressing NpmA K199A), 1024 µg/mL. The “Kanamycin MIC” value came to 1024 µg/mL in test [1] (cells expressing NpmA P106A); 1024 µg/mL in test [1] (cells expressing NpmA R200A); 1024 µg/mL in test [1] (cells expressing NpmA R205A); 1024 µg/mL in test [1] (cells expressing NpmA S195A); 1024 µg/mL in test [1] (cells expressing NpmA T109A); 8 µg/mL in test [1] (cells expressing NpmA W107A). Besides, the “Kanamycin MIC” value in test [1] (cells expressing NpmA W197A) amounted to 8 µg/mL; in test [1] (cells expressing NpmA-wt), 1024 µg/mL. In test [1] (cells expressing NpmA D55A), the “kanamycin MIC compared to the wt NpmA” value is listed as 50%.

The record behind these values is PMC3061052 (Nucleic Acids Research, 2010).
